pA2 and Ratio data for four molecules are collected here from ChEMBL document CHEMBL1123581, “Differential blockade of muscarinic receptor subtypes by polymethylene tetraamines. Novel class of selective antagonists of cardiac M-2 muscarinic receptors” (J Med Chem, 1987).

The target of test [1] is Muscarinic acetylcholine receptor. Kind of test: Compound was evaluated for blocking activity on Muscarinic acetylcholine receptor in guinea pig atria. It counts as protein assay, Cavia porcellus.
Test [2] shares this target. Kind of test: Compound was evaluated for blocking activity on Muscarinic acetylcholine receptor in rat ileum. It counts as tissue-based. In outline: (§1)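 Male rat terminal ileum segment (20 mm, ~5 cm from ileocecal junction) or 2-mm longitudinal bladder strip, in Krebs-type solution. After 30 min equilibration, cumulative furtrethonium iodide curves (~3-fold steps) at 30-min intervals; antagonist incubated 30 min. Isometric contraction recorded.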

Test [3] can be described thus: Selectivity ratio of pA2 of guinea pig atria to pA2 of rat bladder. In outline: (§2)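 Computed as the antilog of the difference between pA2 values for the two tissues (atria/ileum, atria/bladder, ileum/bladder). Each pA2 is a Schild value from muscarinic agonist dose ratios at three antagonist concentrations, each n≥5.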
Test [4] in a line: Selectivity ratio of pA2 of guinea pig atria to pA2 of rat ileum. It counts as tissue-based. In outline: as §2
A short description of test [5]: Selectivity ratio of pA2 of rat ileum to pA2 of rat bladder. It counts as tissue-based. Summed up: as §2
In test [6] the target is Muscarinic acetylcholine receptor. Kind of test: Compound was evaluated for blocking activity on Muscarinic acetylcholine receptor in rat bladder. In outline: as §1

Usually pA2 stands for the negative logarithm of the molar antagonist concentration that doubles the agonist concentration needed for the same response. Read a high pA2 as a more potent antagonist. For `COc1ccccc1CNCCCCCCNCCCCCCCCCCNCCCCCCNCc1ccccc1OC.Cl.Cl.Cl.Cl`, the pA2 in test [1] worked out at 7.71; in test [2] it was 5.73; in test [6], 5.49. Besides, the results for the Ratio in test [3], in test [4] and in test [5] were 166, 95 and 1.74, respectively.
`COc1ccccc1CNCCCCCCNCCCCCCCCCCCCNCCCCCCNCc1ccccc1OC.Cl`: the values for the pA2 in test [1], in test [2] and in test [6] were 7.35, 7.62 and 7.13, respectively. The Ratio was 1.66 in test [3], 0.54 in test [4] and 3.09 in test [5].
With `COc1ccccc1CNCCCCCCNCCCCCCNCCCCCCNCc1ccccc1OC.Cl.Cl.Cl.Cl`, the pA2 in test [1] is given as 6.87; in test [2], 5.29; in test [6], 5.57. Besides, the Ratio was 20 in test [3], 38 in test [4] and 0.52 in test [5].
As for `COc1ccccc1CNCCCCCCNCCCCCCCCCNCCCCCCNCc1ccccc1OC.Cl.Cl.Cl.Cl`, the pA2 was 7.96 in test [1], 5.81 in test [2] and 6.08 in test [6].
